Reference: ChEMBL document CHEMBL4152210, “Design, synthesis, anti-lung cancer activity, and chemosensitization of tumor-selective MCACs based on ROS-mediated JNK pathway activation and NF-κB pathway inhibition” (Eur J Med Chem, 2018)
Active and inactive are the calls of the source. The calls are words filed in the database; no cut-off is given here.

Columns and labels:
A549 [1] = experiment: Chemosensitization activity in human A549 cells assessed as inhibition of clonogenic growth at 0.25 uM in presence of 9 uM cisplatin incubated for 2 days followed by replacement of growth media and measured after 8 days by crystal violet staining-based assay relative to control; type: functional
In short: (§1)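 A549 seeded at 1000 cells per well in 6-well plates, exposed to drug alone or combined with cisplatin or 5-Fu over a concentration series. Drug-containing medium replaced after 2 days. After a further 8 days, fixed with 1% methanol/1% formaldehyde and stained with 0.5% crystal violet. Percent inhibition at each concentration calculated relative to control.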

A549 [2] = experiment: Induction of apoptosis in human A549 cells at 10 uM pretreated with 5 mM NAC for 1 hr followed by compound addition and measured after 24 hrs by Annexin V-FITC/propidium iodide staining based flow cytometric analysis; type: functional, cell-based
In short: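 A549 treated 24 h at 1, 5 or 10 µM, with BMS345541 20 µM as control. Inhibitor arms pretreated 1 h with NAC (5 mM) or SP600125 (10 µM) before 10 µM. Cells harvested with EDTA-free trypsin, stained with FITC Annexin V and PI for 15 min at room temperature in the dark, analysed by flow cytometry.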

A549 [3] = experiment: Chemosensitization activity in human A549 cells assessed as inhibition of clonogenic growth at 1 uM in presence of 0.25 uM cisplatin incubated for 2 days followed by replacement of growth media and measured after 8 days by crystal violet staining-based assay relative to control; type: functional; in short: as §1
[4] = biological target: T1, Mitogen-activated protein kinase 8/9 (Homo sapiens) (UniProt P45983+P45984); experiment: Induction of JNK 1/2 phosphorylatyion in human A549 cells after 6 hrs by Western blot analysis; type: cell-based
T1 sequence (P45983 whole entry, looked up): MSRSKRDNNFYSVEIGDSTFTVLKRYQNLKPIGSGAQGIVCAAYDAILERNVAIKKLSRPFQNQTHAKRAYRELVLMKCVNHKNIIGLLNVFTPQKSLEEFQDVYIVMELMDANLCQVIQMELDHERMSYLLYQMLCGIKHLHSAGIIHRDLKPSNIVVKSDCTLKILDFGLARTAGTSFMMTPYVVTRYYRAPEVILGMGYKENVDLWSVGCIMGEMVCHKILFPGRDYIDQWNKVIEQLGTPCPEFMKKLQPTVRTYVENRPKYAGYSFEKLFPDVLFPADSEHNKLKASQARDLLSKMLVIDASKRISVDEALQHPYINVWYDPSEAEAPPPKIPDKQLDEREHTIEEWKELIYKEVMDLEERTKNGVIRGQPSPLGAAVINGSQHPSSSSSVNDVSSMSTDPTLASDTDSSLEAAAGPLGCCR
T1 sequence (P45984 whole entry, looked up): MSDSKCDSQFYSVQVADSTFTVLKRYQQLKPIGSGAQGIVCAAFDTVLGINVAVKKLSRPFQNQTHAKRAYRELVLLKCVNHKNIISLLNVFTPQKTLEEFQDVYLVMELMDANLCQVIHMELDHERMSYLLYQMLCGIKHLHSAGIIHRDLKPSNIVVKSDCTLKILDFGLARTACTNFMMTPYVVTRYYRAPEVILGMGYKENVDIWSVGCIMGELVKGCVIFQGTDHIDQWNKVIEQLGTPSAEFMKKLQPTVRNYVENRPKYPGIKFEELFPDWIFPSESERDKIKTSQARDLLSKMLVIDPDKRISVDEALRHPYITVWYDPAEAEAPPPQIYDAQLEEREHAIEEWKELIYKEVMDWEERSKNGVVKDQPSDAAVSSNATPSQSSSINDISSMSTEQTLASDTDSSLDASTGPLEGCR
In short: (§2)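 A549 exposed at 10 µM for varying times, or at various concentrations for 6 h. Inhibition arms pretreated 1 h with SP600125 (10 µM) or NAC (5 mM) before 10 µM for 6 h. Lysates run on 10% SDS-PAGE and transferred to PVDF. p-JNK probed, GAPDH as loading control.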

NCI-H1650 = experiment: Cytotoxicity against human NCI-H1650 cells assessed as reduction in cell viability after 72 hrs by MTT assay; type: functional, cell-based; conditions: NCI-H1650, 72 h
In short: (§3)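 Cells in RPMI 1640 with 10% heat-inactivated FBS and penicillin/streptomycin at 37 °C, 5% CO2. Seeded at 4000 per well, adhered overnight, then exposed to graded compound concentrations in triplicate wells for 72 h. MTT (5 mg/mL stock) added for 4 h, dissolved in DMSO, A490 read. IC50 is the concentration reducing viability by 50% versus untreated control.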

A549 [5] = experiment: Chemosensitization activity in human A549 cells assessed as inhibition of clonogenic growth at 0.25 uM in presence of 3 uM cisplatin incubated for 2 days followed by replacement of growth media and measured after 8 days by crystal violet staining-based assay relative to control; type: functional; in short: as §1
A549 [6] = experiment: Chemosensitization activity in human A549 cells assessed as inhibition of clonogenic growth at 0.25 uM in presence of 0.74 uM cisplatin incubated for 2 days followed by replacement of growth media and measured after 8 days by crystal violet staining-based assay relative to control; type: functional; in short: as §1
[7] = Selectivity index, ratio of IC50 for human HL7702 cells to IC50 for human H460 cells; type: toxicity
In short: (§4)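 Selectivity index taken as the logarithm of the ratio of the HL7702 IC50 to the cancer-line IC50. […] Not calculated when an IC50 was lacking.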

NCI-H1975 = experiment: Cytotoxicity against human NCI-H1975 cells assessed as reduction in cell viability after 72 hrs by MTT assay; type: functional, cell-based; conditions: NCI-H1975, 72 h; in short: as §3
[8] = biological target: T1, Mitogen-activated protein kinase 8/9 (Homo sapiens); experiment: Induction of JNK 1/2 phosphorylatyion in human A549 cells at 10 uM pretreated with 5 mM NAC for 1 hr followed by compound addition and measured after 6 hrs by Western blot analysis; type: cell-based; in short: as §2
NCI-H460 = experiment: Cytotoxicity against human H460 cells assessed as reduction in cell viability after 72 hrs by MTT assay; type: functional, cell-based; conditions: NCI-H460, 72 h; in short: as §3
L02 = experiment: Cytotoxicity against human HL7702 cells assessed as reduction in cell viability after 72 hrs by MTT assay; type: cell-based; conditions: L02, 72 h; in short: as §3
A549 [9] = experiment: Induction of ROS generation in human A549 cells at 10 uM after 12 hrs by DCFDA staining based flow cytometric analysis; type: functional, cell-based; conditions: in the assay text read “after 9 hrs” for “after 12 hrs”
In short: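 A549 (6 × 10^5 per 60 mm dish) exposed to 10 µM over a time course up to 12 h, or at 1, 5 or 10 µM for 9 h. Optional NAC (5 mM) pretreatment for 1 h before 10 µM for 9 h. Cells loaded with DCF-DA (10 µM) for 30 min at 37 °C in the dark, washed, and read by flow cytometry.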

[10] = biological target: T2, NF-kappa-B inhibitor alpha (Homo sapiens) (UniProt P25963); experiment: Inhibition of TNF-alpha induced IkappaBalpha degradation in human A549 cells at 10 uM pretreated with 5 mM NAC for 1 hr followed by compound addition and measured after 1 hr by Western blot analysis; type: cell-based
T2 sequence (whole entry): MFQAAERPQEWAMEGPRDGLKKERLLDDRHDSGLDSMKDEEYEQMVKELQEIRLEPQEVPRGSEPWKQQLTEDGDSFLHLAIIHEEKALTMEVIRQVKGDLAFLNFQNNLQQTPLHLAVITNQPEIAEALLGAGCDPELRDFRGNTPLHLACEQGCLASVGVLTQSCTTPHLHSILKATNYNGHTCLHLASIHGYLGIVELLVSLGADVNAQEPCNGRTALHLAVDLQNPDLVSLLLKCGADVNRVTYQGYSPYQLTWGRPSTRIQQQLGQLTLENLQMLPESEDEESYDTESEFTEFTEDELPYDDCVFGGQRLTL
In short: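 A549 preincubated 1 h at 1, 5 or 10 µM, or with BMS345541 (20 µM), then stimulated with TNFα (1 ng/mL) for 15 min. NAC arm: 5 mM NAC for 1 h, then 10 µM for 1 h. IκBα detected by western blot, GAPDH as loading control.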

A549 [11] = experiment: Antiproliferative activity against human A549 cells harboring IKKbeta at 6.67 to 60 uM after 24 hrs by MTT assay; type: functional, cell-based
In short: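 A549 (seeded 3 × 10^5 per well, overnight) transfected with IKKβ plasmid or empty vector using lipofectamine 2000 in serum-free medium for 6 h, then moved to 1640 with 10% FBS. Treated at 60, 20 or 6.67 µM for 24 h. MTT (5 mg/mL stock) added for 4 h, formazan dissolved in DMSO, absorbance read at 490 nm.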

A549 [12] = experiment: Chemosensitization activity in human A549 cells assessed as inhibition of clonogenic growth at 1 uM in presence of 0.74 uM cisplatin incubated for 2 days followed by replacement of growth media and measured after 8 days by crystal violet staining-based assay relative to control; type: functional; in short: as §1
A549 [13] = experiment: Chemosensitization activity in human A549 cells assessed as inhibition of clonogenic growth at 0.5 uM in presence of 0.74 uM cisplatin incubated for 2 days followed by replacement of growth media and measured after 8 days by crystal violet staining-based assay relative to control; type: functional; in short: as §1
[14] = Selectivity index, ratio of IC50 for human HL7702 cells to IC50 for human NCI-H1650 cells; type: toxicity; in short: as §4

Activity [4]: Dose-dependent effect
Activity [8]: inactive
inhibition [10]: inactive
Compound: COc1cc(/C=C2\CN(C)C/C(=C\c3cc(OC)c(OC)c(OC)c3)C2=O)cc(OC)c1OC
inhibition (INH) (A549 [1]): 99%
Activity (A549 [2]): inactive
inhibition (INH) (A549 [3]): 90%
IC50 (NCI-H1650): 1500 nM
inhibition (INH) (A549 [5]): 57%
inhibition (INH) (A549 [6]): 63%
log(RatioIC50) [7]: 1.42
IC50 (NCI-H1975): 1000 nM
IC50 (NCI-H460): 1000 nM
IC50 (L02): 26400 nM
Activity (A549 [9]): Dose-dependent effect
Activity (A549 [11]): inactive
inhibition (INH) (A549 [12]): 97%
inhibition (INH) (A549 [13]): 82%
log(RatioIC50) [14]: 1.25
